According to paper PMC4191586 (Journal of Medicinal Chemistry, 2014):
Entries after “also recorded” stand apart in the source; their conditions may differ. Where two headings read alike, the source gives them in different places.

Assays:
[1] = tested on: PC43-10 CHO cells (express human RFC); settings: mean (SEM), previously published, cited from earlier work
[2] = tested on: RT16 CHO cells (express human FRα); settings: read-out: IC50 FRα RT16; without folic acid; mean (SEM); cited from earlier work
[3] = tested on: FRα- and PCFT-expressing tumor cells; settings: up; cited from earlier work
[4] = tested on: PC43-10 CHO cells (express human RFC); assay: Growth inhibition assay, RFC-expressing PC43-10 CHO cells; format: cell-based, Chinese hamster; settings: PC43-10, 96 h, read-out: IC50 RFC PC43-10
[5] = tested on: D4 CHO cells (express human FRβ); assay: Growth inhibition assay, FRβ-expressing D4 CHO cells; format: cell-based, Chinese hamster; settings: for IC50: CHO, read-out: IC50 FRβ D4; for IC50 FRβ D4: without folic acid, mean (SEM)
How it was run: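 D4 cells were seeded at ~2500–5000 per well in folate-free RPMI with 10% dialyzed FBS, 2 nM leucovorin and 2 mM L-glutamine. They were exposed to a range of drug concentrations for up to 96 h, with or without 200 nM folic acid in parallel. Viability was read by CellTiter-Blue fluorescence.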

[6] = tested on: R2/PCFT4 CHO cells (express human PCFT); assay: Growth inhibition assay, PCFT-expressing R2/PCFT4 CHO cells; format: cell-based, Chinese hamster; settings: R2/PCFT4, pH 7.2, read-out: IC50 PCFT R2/PCFT4
[7] = tested on: KB human nasopharyngeal carcinoma cells (express RFC, FRα, PCFT); assay: Growth inhibition assay, KB human tumor cells; format: cell-based; settings: for IC50: Homo sapiens, read-out: IC50 RFC/FRα/PCFT KB
FRα = FRα (Homo sapiens, UniProt P15328); assay: Competitive [3H]folic acid binding assay, FRα in RT16 cells; settings: 50 nM [3H]folic acid, folic acid = 1
How it was run: (§1)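 Cells plated 48 h ahead (~5 × 10^6) were acid-stripped of bound folate (pH 3.5 acetate/NaCl) and washed in ice-cold HEPES saline, pH 7.4. They were then incubated 15 min at 0 °C with 50 nM [3H]folic acid (0.5 Ci/mmol) across a range of unlabeled ligand concentrations. After NaOH lysis, bound label was read as pmol/mg protein.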

FRβ = FRβ (Homo sapiens, UniProt P14207); assay: Competitive [3H]folic acid binding assay, FRβ in D4 cells; settings: 50 nM [3H]folic acid, folic acid = 1
How it was run: as §1

GARFTase = biological target: T1, GARFTase (Homo sapiens, UniProt P22102); assay: In situ GARFTase activity assay in KB cells; format: cell-based; settings: ratio of in situ GARFTase IC50s vs compound 7
T1 sequence (P22102 1-1010): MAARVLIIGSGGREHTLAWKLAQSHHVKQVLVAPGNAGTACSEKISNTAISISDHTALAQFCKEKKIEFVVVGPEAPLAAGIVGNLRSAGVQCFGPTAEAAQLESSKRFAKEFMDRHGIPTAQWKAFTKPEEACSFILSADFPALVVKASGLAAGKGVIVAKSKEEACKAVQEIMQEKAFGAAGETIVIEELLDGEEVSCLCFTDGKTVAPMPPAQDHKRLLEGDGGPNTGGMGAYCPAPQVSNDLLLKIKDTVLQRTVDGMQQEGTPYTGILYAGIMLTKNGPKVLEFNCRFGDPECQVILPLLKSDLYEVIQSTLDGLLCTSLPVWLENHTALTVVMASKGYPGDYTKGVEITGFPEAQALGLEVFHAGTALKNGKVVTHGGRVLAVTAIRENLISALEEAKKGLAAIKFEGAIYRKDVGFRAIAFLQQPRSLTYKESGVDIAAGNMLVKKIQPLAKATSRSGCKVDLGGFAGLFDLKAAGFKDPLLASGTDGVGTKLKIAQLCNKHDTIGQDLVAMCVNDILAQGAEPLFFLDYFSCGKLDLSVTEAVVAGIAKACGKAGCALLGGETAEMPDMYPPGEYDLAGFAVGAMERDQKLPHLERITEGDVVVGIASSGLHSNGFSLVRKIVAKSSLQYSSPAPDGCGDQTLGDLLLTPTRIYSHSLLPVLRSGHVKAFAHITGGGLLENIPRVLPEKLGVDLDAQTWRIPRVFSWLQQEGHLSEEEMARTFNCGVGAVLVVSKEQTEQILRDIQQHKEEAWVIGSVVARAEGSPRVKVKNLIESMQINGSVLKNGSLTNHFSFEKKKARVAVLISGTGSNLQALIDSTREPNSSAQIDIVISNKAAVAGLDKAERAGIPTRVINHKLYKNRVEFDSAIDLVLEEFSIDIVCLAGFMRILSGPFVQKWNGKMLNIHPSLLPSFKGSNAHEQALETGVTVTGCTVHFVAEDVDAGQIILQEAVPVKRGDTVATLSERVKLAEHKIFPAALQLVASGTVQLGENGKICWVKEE

KB cells = assay: Nucleoside/AICA protection of growth inhibition in KB cells; format: cell-based, human
How it was run: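 KB human nasopharyngeal carcinoma cells were grown in complete folate-free RPMI 1640 with 2 nM LCV, with a range of test compound concentrations. Runs had no additions or included 200 nM folic acid, adenosine (60 μM), thymidine (10 μM) or AICA (320 μM). Cell density was read by CellTiter Blue fluorescence and normalized to no-drug cells; experiments were performed in triplicate.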

Chain of FRα (P15328 25-257): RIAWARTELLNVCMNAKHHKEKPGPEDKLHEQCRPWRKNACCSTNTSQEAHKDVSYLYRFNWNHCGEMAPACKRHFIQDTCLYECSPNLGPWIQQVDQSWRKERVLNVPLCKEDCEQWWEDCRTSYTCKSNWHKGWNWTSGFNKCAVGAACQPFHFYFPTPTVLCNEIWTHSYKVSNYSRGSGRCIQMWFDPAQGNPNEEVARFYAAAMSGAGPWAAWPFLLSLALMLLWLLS
Chain of FRβ (P14207 17-255): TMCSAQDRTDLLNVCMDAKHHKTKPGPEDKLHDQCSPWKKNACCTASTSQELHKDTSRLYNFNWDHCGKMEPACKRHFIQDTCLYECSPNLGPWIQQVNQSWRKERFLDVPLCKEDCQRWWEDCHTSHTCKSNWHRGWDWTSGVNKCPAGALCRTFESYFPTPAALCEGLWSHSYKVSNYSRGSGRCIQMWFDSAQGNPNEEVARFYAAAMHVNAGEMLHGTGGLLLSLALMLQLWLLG

SMILES | IC50 RFC PC43-10 [1] | IC50 ([1]; read-out: IC50 RFC PC43-10) | IC50 [2] | increase of cell growth inhibition compared to 8 [3] | IC50 [4] | IC50 [5] | IC50 FRβ D4 [5] | IC50 [6] | IC50 [7] | relative binding affinity to FRα (in words) (FRα) | relative binding affinity to FRβ (in words) (FRβ) | fold reduction of KB potency relative to IC50 of 7 ([7]; KB cells, IC50 9 nM vs 0.26 nM) | fold less potent than 7 as GARFTase inhibitor in KB cells (GARFTase) | effect of AICA on inhibition of KB cell proliferation (KB cells; AICA 320 μM) | effect of adenosine on inhibition of KB cell proliferation (KB cells; adenosine 60 μM) | effect of thymidine on inhibition of KB cell proliferation (KB cells; thymidine 10 μM)
Nc1nc2[nH]c(CCCc3ccc(C(=O)N[C@@H](CCC(=O)O)C(=O)O)s3)cc2c(=O)[nH]1 [Compound 7, (S)-2-({5-[3-(2-Amino-4-oxo-4,7-dihydro-3H-pyrrolo[2,3-d]pyrimidin-6-yl)-propyl]-thiophene-2-carbonyl}-amino)-pentanedioic Acid] | modest inhibition | 101 nM | 0.31 nM | ~10 fold |  |  |  |  |  |  |  |  |  |  |  | 
Nc1nc2[nH]c(CCCc3ccc(C(=O)O)s3)cc2c(=O)[nH]1 [Compound 9, 5-[3-(2-Amino-4-oxo-4,7-dihydro-3H-pyrrolo[2,3-d]pyrimidin-6-yl)-propyl]-thiophene-2-carboxylic Acid] |  |  |  |  | > 1000 nM | > 1000 nM | completely inactive | > 1000 nM | > 1000 nM | Substantially reduced | Substantially reduced; also recorded: undetectable binding |  |  |  |  | 
Nc1nc2[nH]c(CCCc3ccc(C(=O)N[C@@H](CC(=O)O)C(=O)O)s3)cc2c(=O)[nH]1 [Compound 10, (S)-2-({5-[3-(2-Amino-4-oxo-4,7-dihydro-3H-pyrrolo[2,3-d]pyrimidin-6-yl)-propyl]-thiophene-2-carbonyl}-amino)-butanedioic Acid] |  |  |  |  | > 1000 nM |  | substantially reduced activity | > 1000 nM | > 1000 nM | bound avidly to FRα |  |  |  |  |  | 
Nc1nc2[nH]c(CCCc3ccc(C(=O)N[C@@H](CCCC(=O)O)C(=O)O)s3)cc2c(=O)[nH]1 [Compound 11, (S)-2-({5-[3-(2-Amino-4-oxo-4,7-dihydro-3H-pyrrolo[2,3-d]pyrimidin-6-yl)propyl]thiophene-2-carbonyl}-amino)-hexanedioic Acid] |  |  |  |  | > 1000 nM |  |  | > 1000 nM |  |  | somewhat reduced | approximately 35 fold | ~6 fold | abolished the inhibitory effects | abolished the inhibitory effects | had no effect
Nc1nc2[nH]c(CCCc3ccc(C(=O)NCCCC(=O)O)s3)cc2c(=O)[nH]1 [Compound 12, 4-({5-[3-(2-Amino-4-oxo-4,7-dihydro-3H-pyrrolo[2,3-d]pyrimidin-6-yl)propyl]thiophene-2-carbonyl}-amino)-butanoic Acid] |  |  |  |  | > 1000 nM | > 1000 nM | complete inactivity | > 1000 nM | > 1000 nM | bound avidly to FRα | somewhat reduced; also recorded: distinctly reduced binding affinities |  |  |  |  | 
CCC[C@H](NC(=O)c1ccc(CCCc2cc3c(=O)[nH]c(N)nc3[nH]2)s1)C(=O)O [Compound 13, (S)-2-({5-[3-(2-Amino-4-oxo-4,7-dihydro-3H-pyrrolo[2,3-d]pyrimidin-6-yl)propyl]thiophene-2-carbonyl}-amino)-pentanoic Acid] |  |  |  |  | > 1000 nM | > 1000 nM | complete inactivity | > 1000 nM | > 1000 nM | bound avidly to FRα | somewhat reduced; also recorded: distinctly reduced binding affinities |  |  |  |  | 
